In ChEMBL document CHEMBL1147539, “Synthesis and biological evaluation of novel, selective, nonsteroidal glucocorticoid receptor antagonists” (Bioorg Med Chem Lett, 2004):

What was measured:
Estrogen receptor = biological target: T1, Estrogen receptor (Homo sapiens, UniProt P03372); assay: Displacement of [3H]estradiol from human estrogen receptor alpha
T1 sequence (P03372 whole entry): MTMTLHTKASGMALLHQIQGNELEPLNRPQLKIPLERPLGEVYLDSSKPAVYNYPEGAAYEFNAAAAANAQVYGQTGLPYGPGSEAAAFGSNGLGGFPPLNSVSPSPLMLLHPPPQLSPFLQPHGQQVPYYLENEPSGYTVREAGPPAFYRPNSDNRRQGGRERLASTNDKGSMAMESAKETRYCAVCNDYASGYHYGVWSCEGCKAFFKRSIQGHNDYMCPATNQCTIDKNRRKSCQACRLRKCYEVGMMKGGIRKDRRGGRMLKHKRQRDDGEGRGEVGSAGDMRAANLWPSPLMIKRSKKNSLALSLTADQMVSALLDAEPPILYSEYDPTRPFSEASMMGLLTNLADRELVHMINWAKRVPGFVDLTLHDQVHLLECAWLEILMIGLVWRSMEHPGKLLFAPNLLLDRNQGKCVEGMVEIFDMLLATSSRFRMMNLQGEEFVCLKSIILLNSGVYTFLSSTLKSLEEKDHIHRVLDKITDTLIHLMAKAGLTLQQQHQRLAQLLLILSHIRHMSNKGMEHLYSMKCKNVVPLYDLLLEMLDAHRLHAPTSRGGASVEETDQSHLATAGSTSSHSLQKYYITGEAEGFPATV
In short: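 Human steroid receptor (PR, MR, AR, ERα) binding measured by radioligand displacement, with IC50s determined in duplicate. Values without a range come from a single experiment, and values with a range are geometric means of repeat experiments.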

Androgen receptor = biological target: T2, Androgen receptor (Homo sapiens, UniProt P10275); assay: Displacement of [3H]mibolerone from human Androgen receptor
T2 sequence (P10275 whole entry): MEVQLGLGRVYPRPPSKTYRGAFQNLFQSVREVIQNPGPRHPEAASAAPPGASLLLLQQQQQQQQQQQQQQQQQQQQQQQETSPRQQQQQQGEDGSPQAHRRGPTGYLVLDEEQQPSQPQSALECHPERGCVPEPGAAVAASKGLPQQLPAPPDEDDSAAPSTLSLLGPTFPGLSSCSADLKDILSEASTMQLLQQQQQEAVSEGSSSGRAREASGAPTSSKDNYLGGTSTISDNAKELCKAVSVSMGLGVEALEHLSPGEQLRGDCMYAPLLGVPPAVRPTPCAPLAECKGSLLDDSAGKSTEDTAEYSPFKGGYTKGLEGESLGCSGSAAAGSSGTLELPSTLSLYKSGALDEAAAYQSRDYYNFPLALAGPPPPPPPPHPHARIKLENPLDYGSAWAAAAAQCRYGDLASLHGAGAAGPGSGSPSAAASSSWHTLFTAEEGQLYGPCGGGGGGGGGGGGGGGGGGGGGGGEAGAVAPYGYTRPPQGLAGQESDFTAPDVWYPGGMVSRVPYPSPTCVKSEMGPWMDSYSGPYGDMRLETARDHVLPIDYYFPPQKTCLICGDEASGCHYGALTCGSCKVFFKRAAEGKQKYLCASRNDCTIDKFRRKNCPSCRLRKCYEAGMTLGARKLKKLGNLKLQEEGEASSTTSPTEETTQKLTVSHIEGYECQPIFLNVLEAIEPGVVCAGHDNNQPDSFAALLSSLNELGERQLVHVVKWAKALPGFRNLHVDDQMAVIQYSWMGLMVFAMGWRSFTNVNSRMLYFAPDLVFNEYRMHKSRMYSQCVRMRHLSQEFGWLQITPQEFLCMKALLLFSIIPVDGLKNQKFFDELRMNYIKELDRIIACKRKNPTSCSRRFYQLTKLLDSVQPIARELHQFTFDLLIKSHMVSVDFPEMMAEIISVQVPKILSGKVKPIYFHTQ

Glucocorticoid receptor = biological target: T3, Glucocorticoid receptor (Homo sapiens, UniProt P04150); assay: Effect on human Glucocorticoid receptor (GR) in a whole cell assay to measure functional cellular GR-antagonism (GRAF)
T3 sequence (P04150 whole entry): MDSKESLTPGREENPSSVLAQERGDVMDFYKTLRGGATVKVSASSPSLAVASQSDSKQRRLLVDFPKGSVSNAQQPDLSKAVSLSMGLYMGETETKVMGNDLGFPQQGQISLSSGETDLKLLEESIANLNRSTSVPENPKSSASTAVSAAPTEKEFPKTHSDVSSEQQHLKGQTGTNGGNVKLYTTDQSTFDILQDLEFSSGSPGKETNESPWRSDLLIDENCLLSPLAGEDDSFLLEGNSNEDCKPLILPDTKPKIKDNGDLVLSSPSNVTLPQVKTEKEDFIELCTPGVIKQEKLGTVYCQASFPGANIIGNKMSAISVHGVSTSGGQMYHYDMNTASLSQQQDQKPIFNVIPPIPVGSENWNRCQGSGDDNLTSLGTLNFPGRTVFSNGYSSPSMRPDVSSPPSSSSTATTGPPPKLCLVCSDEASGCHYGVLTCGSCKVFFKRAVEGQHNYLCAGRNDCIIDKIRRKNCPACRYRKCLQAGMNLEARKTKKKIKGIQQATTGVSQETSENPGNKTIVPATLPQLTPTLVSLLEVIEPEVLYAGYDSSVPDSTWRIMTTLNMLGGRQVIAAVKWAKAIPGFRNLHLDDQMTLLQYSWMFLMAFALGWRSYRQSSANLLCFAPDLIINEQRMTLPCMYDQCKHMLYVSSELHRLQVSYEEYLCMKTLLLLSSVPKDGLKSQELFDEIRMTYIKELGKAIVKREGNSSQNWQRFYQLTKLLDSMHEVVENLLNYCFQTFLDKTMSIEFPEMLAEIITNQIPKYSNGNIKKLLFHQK

| Structure (SMILES) | IC50 (Estrogen receptor) [µM] | IC50 (Androgen receptor) [µM] | IC50 (Glucocorticoid receptor) [µM] |
| --- | --- | --- | --- |
| COc1cccc2c1-c1ccc(NS(C)(=O)=O)cc1C(c1cccs1)O2 (stereo not drawn) | > 10 | > 10 | 0.066 |
| COc1cccc2c1-c1ccc(NS(C)(=O)=O)cc1C(c1cccc(F)c1)O2 (stereo not drawn) | > 10 | > 10 | 0.076 |
| CCOc1cccc2c1-c1ccc(NS(C)(=O)=O)cc1C(c1ccccc1)O2 (stereo not drawn) | > 10 | > 10 | 0.308 |

Further lines, results first:

| IC50 (Estrogen receptor) [µM] | IC50 (Androgen receptor) [µM] | IC50 (Glucocorticoid receptor) [µM] | Structure (SMILES) |
| --- | --- | --- | --- |
| > 10 | > 10 | – | COc1cccc2c1-c1ccc(NS(C)(=O)=O)cc1C(c1ccc(C)cc1)O2 (stereo not drawn) |
| > 1 | > 10 | – | COc1cccc2c1-c1ccc(NS(C)(=O)=O)cc1C(c1ccc(F)cc1)O2 (stereo not drawn) |
